Assay results from different studies.
Target: RAC-gamma serine/threonine-protein kinase (AKT3, Homo sapiens, UniProt Q9Y243)

| SMILES | assay | setting | measurement | value |
| --- | --- | --- | --- | --- |
| CCCOc1ccc(OC)c(F)c1C(=O)c1ccc(C(=O)N[C@@H]2CNC[C@H]2NC(=O)c2ccc3[nH]ncc3c2)cc1 | enzyme activity, inhibitor | 0.75 µM | remaining activity | 39% |
| O=C(Nc1cnn(-c2csc(C(=O)NC3COC3)c2)c1)Nc1ccccc1Cl | enzyme activity, inhibitor | 5 µM | remaining activity | 87.3% |
| Cn1c2c(c3ccc(Cl)c(Cl)c31)C(C#N)C(C)(C)NC2=O (centres unmarked) | thermal stability, DSF | 10 µM | ΔTm | -0.2 °C |
| CO[C@@H](C)c1c(Nc2ccc([C@H](N(C)C(=O)C3CCS(=O)(=O)CC3)C(F)(F)F)cc2)cnc2cc(Cl)nn12 | cell-free assay, competition with immobilised ligand | 1 µM | remaining binding | 100% |
| Nc1ncnc2occ(-c3ccc(NC(=O)Nc4cc(C(F)(F)F)ccc4F)cc3)c12 | cell-free assay, inhibitor | 20 µM | remaining signal | 85% |
| Cc1cc(NC(=O)c2cccc(S(F)(F)(F)(F)F)c2)cc(-n2ccn3nc(-c4cccnc4)cc23)c1 | cell-free assay, competition with immobilised ligand | 1 µM | remaining binding | 100% |
| Cn1c2c(Cl)c(Cl)ccc2c2cn[nH]c(=O)c21 | thermal stability, DSF | 10 µM | ΔTm | 0.1 °C |
| CC/C(=N\NC(=O)NCc1cccc(O)c1)c1ccc(O)c(C)c1O | enzyme activity, inhibitor | 0.1 µM | inhibition | 22.8% |
| Cn1c2c(Cl)c(Cl)ccc2c2cc(N)[nH]c(=O)c21 | thermal stability, DSF | 10 µM | ΔTm | 0.3 °C |
| COc1cc(Nc2c(C#N)cnc3cc(OCCCN4CCN(C)CC4)c(OC)cc23)c(Cl)cc1Cl | cell-free assay | 0.5 µM | remaining signal | 90.7% |
| COc1cc(F)ccc1-c1ncnc(Nc2cccc(C[S@](C)(=N)=O)c2)n1 | enzyme activity, inhibitor | 10 µM | activity vs control | 100% |
| Cc1c(NC(=O)c2cc(C(N)=O)nc3cc(F)ccc23)c(C(F)(F)F)nn1Cc1ccc(C#N)cc1 | cell-free assay, competition with immobilised ligand | 1 µM | remaining binding | 81% |
| C[C@@H]1CCN(C(=O)CC#N)C[C@@H]1N(C)c1ncnc2[nH]ccc12 | cell-free assay, inhibitor | 0.5 µM | remaining signal | 85.8% |
| CNC(=O)c1cc(Oc2ccc(NC(=O)Nc3ccc(Cl)c(C(F)(F)F)c3)cc2)ccn1 | enzyme activity, inhibitor | 10 µM | inhibition | -1% |
| COc1cc2ncnc(Nc3ccc(Oc4ccccc4)c(C)c3C)c2cc1OC | enzyme activity, inhibitor | 1 µM | inhibition | 1% |
| CC(=O)N1CCC(c2ccc(C(=O)NC3=NCCN3)cc2C(F)(F)F)CC1 | cell-free assay, competition with immobilised ligand | 1 µM | remaining binding | 100% |

| SMILES | assay | setting | measurement | value |
| --- | --- | --- | --- | --- |
| Cn1c2c(c3ccc(Cl)c(Cl)c31)C(C#N)C1(CCN(C(=O)OC(C)(C)C)CC1)NC2=O (racemic) | thermal stability, DSF | 10 µM | ΔTm | -0.1 °C |
| Cc1cc(NC(=O)c2cccc3cc(-c4cccc5[nH]nc(N)c45)ccc23)ccc1F | enzyme activity, inhibitor | 0.1 µM | activity vs control | 90% |
| Cn1c2c(c3ccc(Cl)c(Cl)c31)C(C#N)C1(CCNCC1)NC2=O (racemic) | thermal stability, DSF | 10 µM | ΔTm | -0.1 °C |
| CN1CC(Oc2cnc(C#N)cc2-c2ccn3nc(NC(=O)C4CC4)cc3c2)C1 | enzyme activity, inhibitor | 1 µM | inhibition | 7% |
| CC(C)(C)c1nc(-c2cccc(NS(=O)(=O)c3c(F)cccc3F)c2F)c(-c2ccnc(N)n2)s1 | enzyme activity, inhibitor, radiometric | 1 µM | remaining activity | 80% |
| O=C(N1CCS(=O)(=O)CC1)N1C[C@H](c2ccc(OC(F)(F)F)cc2)C[C@H](c2nc(C3CC3)no2)C1 | cell-free assay, competition with immobilised ligand | 1 µM | remaining binding | 100% |
| Cc1ccc(Nc2nccc(N(C)c3ccc4c(C)n(C)nc4c3)n2)cc1S(N)(=O)=O | enzyme activity, inhibitor | 0.5 µM | remaining activity | 93.3% |
| O=C(Nc1ccc(Oc2ccc(F)cc2)cc1)N1CCc2ncccc2[C@H]1c1ccc(F)cc1 | cell-free assay, competition with immobilised ligand | 1 µM | remaining binding | 95% |
| COc1cc(Cl)c(C(=O)N[C@@H](CN[C@H]2CC[C@@H](N)CC2)Cc2ccc(C#N)cc2)cc1-c1ccc(CN[C@H](C)c2ccc(C)cc2)o1 | enzyme activity, inhibitor | 1 µM | remaining activity | 97% |
| Cn1cc(Cl)c2c(Oc3c(F)cc(Nc4cc(Cl)nc(N)n4)cc3F)ccnc21 | cell-free assay, competition with immobilised ligand | 0.1 µM | remaining binding | 98% |
| Cn1c2c(c3ccc(Cl)c(Cl)c31)C(C#N)C1(CCOCC1)NC2=O (centres unmarked) | thermal stability, DSF | 10 µM | ΔTm | -0.1 °C |
| Cn1nc(C(=O)NCc2ccc(C(=O)O)cc2)cc1-c1ccc2[nH]ccc2c1 | cell-free assay, competition with immobilised ligand | 0.1 µM | remaining binding | 88% |
| O=C1Nc2ccc(Cl)cc2C1=Cc1cc(Cl)c(O)c(Cl)c1 | cell-free assay | 0.5 µM | remaining signal | 96.9% |
| CNc1cccc2cc(C(=O)Nc3ccc(C(=O)O)cc3)c(=O)[nH]c12 | enzyme activity, inhibitor | 10 µM | inhibition | 5.8% |
| CCN1CCC2(CC1)NC(=O)c1c(c3ccc(Cl)c(Cl)c3n1C)C2C#N (racemic) | thermal stability, DSF | 10 µM | ΔTm | -0.2 °C |
| Cc1ccc(NC(=O)c2ccc(C)c(C(F)(F)F)c2)cc1C#Cc1nn(C2CCC(O)CC2)c2ncnc(N)c12 (centres unmarked) | cell-free assay | 10 µM | remaining signal | 94% |
